Test results as given in ChEMBL document CHEMBL1122835, “Synthesis and pharmacology of the potent angiotensin-converting enzyme inhibitor N-[1(S)-(ethoxycarbonyl)-3-phenylpropyl]-(S)-alanyl-(S)-pyroglutamic acid” (J Med Chem, 1985).

Key:
Rattus norvegicus [1] = test: Activity against the bradykinin Response in anesthetized normotensive rat, administered intravenously at dose 0.010 mg/kg; assay type: functional; conditions: dose 0.01 mg/kg; route intravenous
Procedure, shortened: (§1)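 Anesthetized (pentobarbital/barbital ip) male Charles River CD rats, 380–500 g, kept at 37 °C. Femoral artery blood pressure recorded. Control depressor response to bradykinin 1 μg/kg iv, then cumulative iv drug in 0.9% saline (1 mL/kg), 0.0033–0.27 mg/kg. Bk challenge 5 min after each dose. ED50 = dose giving a 50% change from control, by linear regression; N = 8.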

Rattus norvegicus [2] = test: Effective dose to produce ACE inhibition in rat, administered intravenously; assay type: functional; conditions: iv
Procedure, shortened: (§2)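 Male Charles River CD rats, 380–500 g, anesthetized with pentobarbital Na 15 mg/kg plus barbital 220 mg/kg ip, held at 37 °C. Femoral artery pressure recorded. AI 0.3 μg/kg and AII 0.1 μg/kg given iv as challenges. Cumulative iv drug in saline, 0.01–0.81 mg/kg, each dose followed by AI/AII challenges at 5-min intervals. ED50 = 50% change from control response, by linear regression.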

Rattus norvegicus [3] = test: Change in heart rate was determined at a dose 10 mg/kg; assay type: functional
Procedure, shortened: (§3)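 Male SHR, 13 weeks old, given HCTZ 25 mg/kg po in 0.25% methylcellulose daily for 3 days. Drug given orally in water (5 mL/kg) 1 h after the third dose. Tail-cuff systolic pressure and pulse-count heart rate taken 1.5 h later after 20 min warming at 38 °C. ANOVA with Duncan's test; ED30 by linear regression.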

Rattus norvegicus [4] = test: Hypotensive activity was determined in low-sodium treated rat, dose 10 mg/kg administered orally at 5 hr; assay type: functional; conditions: route oral
Procedure, shortened: (§4)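 Male CD rats, 11 weeks old, kept on a sodium-deficient diet for 3 weeks and fasted overnight, were dosed orally with aqueous solutions (5 mL/kg), water as control. Systolic pressure measured by tail cuff at the stated post-dose time. ANOVA with Duncan's test.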

Rattus norvegicus [5] = species on record: Rattus norvegicus; test: Effective dose was determined to increase the vasoResponse in rat; assay type: functional; procedure, shortened: as §1
Rattus norvegicus [6] = test: Hypotensive activity was determined in low-sodium treated rat, dose 30 mg/kg administered orally at 5 hr; assay type: functional; conditions: route oral; procedure, shortened: as §4
Rattus norvegicus [7] = test: Decrease in systolic blood pressure of Spontaneous Hypertensive Rats (SHR) pretreated with hydrochlorothiazide upon oral administration at 10 mm/kg; assay type: functional, Artery; procedure, shortened: as §3
Rattus norvegicus [8] = test: Change in heart rate was determined in renal hypertensive rat, administered orally at a dose 30 mg/kg; assay type: functional; conditions: route oral
Procedure, shortened: (§5)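 Renal hypertensive rats were prepared by clipping the left renal artery (0.22-mm clip) in 4-week-old male CD rats and held 6 weeks. Overnight-fasted rats were dosed orally with aqueous solution (5 mL/kg), water as control. Tail-cuff systolic pressure and heart rate measured 2 h post-dose. ANOVA with Duncan's test; ED30 by linear regression.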

Canis familiaris [9] = test: Effect on pressor response of angiotensin I in anesthetized dog, dose 0.1 mg/kg administered intravenously; assay type: functional, Canis lupus familiaris; conditions: route intravenous
Procedure, shortened: (§6)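 Mongrel dogs, 7.3–15.5 kg, anesthetized with barbital/pentobarbital iv, tracheotomized and vagotomized, n = 4. Cumulative iv doses in saline (0.2 mL/kg) spaced 30 min apart. AI and AII 1 μg/kg iv challenges given after each dose; the second pre-dose set served as control.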

Rattus norvegicus [10] = test: Effect on systolic blood pressure was determined in renal hypertensive rat, administered orally at a dose 100 mg/kg; assay type: functional, Artery; conditions: route oral; procedure, shortened: as §5
Rattus norvegicus [11] = test: Percent change was determined in bradykinin depressor response in anesthetized normotensive rat, administered intravenously at dose 0.090 mg/kg; assay type: functional; conditions: dose 0.09 mg/kg; route intravenous
Procedure, shortened: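 Male Charles River CD rats (380–500 g), pentobarbital Na 15 mg/kg plus barbital 220 mg/kg ip, tracheotomized, femoral artery/vein cannulated, kept at 37 °C. Control bradykinin 1 μg/kg iv depressor response, separate from angiotensin tests; drug iv in 0.9% saline (1 mL/kg, free base) 10 min later, Bk 5 min after each cumulative dose (0.0033–0.27 mg/kg). Maximum fall in arterial pressure versus control response; N = 8.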

Canis familiaris [12] = test: Effect on pressor response of angiotensin II in anesthetized dog, dose 0.9 mg/kg administered intravenously; assay type: functional, Canis lupus familiaris; conditions: route intravenous; procedure, shortened: as §6
Rattus norvegicus [13] = test: Percent decrease in angiotensin I pressor response was measured in rat, administered intravenously at dose 0.030 mg/kg; assay type: functional; conditions: dose 0.03 mg/kg; route intravenous
Procedure, shortened: (§7)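 Anesthetized (pentobarbital Na 15 mg/kg + barbital 220 mg/kg ip), tracheotomized male Charles River CD rats, 380–500 g, femoral cannulas, heated board at 37 °C. Control pressor responses to angiotensin I 0.3 μg/kg then angiotensin II 0.1 μg/kg iv; drug iv in 0.9% saline (free base), AI and AII repeated at 5-min intervals, cumulative 0.01–0.81 mg/kg. Peak arterial pressure rise versus control.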

Rattus norvegicus [14] = test: Hypotensive activity was determined in low-sodium treated rat, dose 3 mg/kg administered orally at 5 hr; assay type: functional; conditions: route oral; procedure, shortened: as §4
Canis familiaris [15] = test: Effect on pressor response of angiotensin I in anesthetized dog, dose 0.3 mg/kg administered intravenously; assay type: functional, Canis lupus familiaris; conditions: route intravenous; procedure, shortened: as §6
Rattus norvegicus [16] = test: Effect on systolic blood pressure was determined in renal hypertensive rat, administered orally at a dose 30 mg/kg; assay type: functional, Artery; conditions: route oral; procedure, shortened: as §5
Rattus norvegicus [17] = species on record: Rattus norvegicus; test: Dose required to reduce systolic blood pressure by 30 mmHg in renal hypertensive rat; assay type: functional; conditions: Artery; procedure, shortened: as §5
Rattus norvegicus [18] = test: Effect on vasopressor response caused by angiotensin I (AI) in anesthetized normotensive rat, administered intravenously at dose 0.090 mg/kg; assay type: functional; conditions: dose 0.09 mg/kg; route intravenous; procedure, shortened: as §2
Rattus norvegicus [19] = test: Effect on systolic blood pressure was determined in renal hypertensive rat, administered orally at a dose 3 mg/kg; assay type: functional, Artery; conditions: route oral; procedure, shortened: as §5
Rattus norvegicus [20] = test: Percent decrease in angiotensin I pressor response was measured in rat, administered intravenously at dose 0.27 mg/kg; assay type: functional; conditions: route intravenous; procedure, shortened: as §7
Rattus norvegicus [21] = test: Change in heart rate was determined at a dose 30 mg/kg; assay type: functional; procedure, shortened: as §3
Rattus norvegicus [22] = test: Activity against the bradykinin Response in anesthetized normotensive rat, administered intravenously at dose 0.030 mg/kg; assay type: functional; conditions: dose 0.03 mg/kg; route intravenous; procedure, shortened: as §1
Canis familiaris [23] = test: Effect on pressor response of angiotensin II in anesthetized dog, dose 0.1 mg/kg administered intravenously; assay type: functional, Canis lupus familiaris; conditions: route intravenous; procedure, shortened: as §6
Rattus norvegicus [24] = test: Change in heart rate was determined at a dose 3 mg/kg; assay type: functional; procedure, shortened: as §3
Rattus norvegicus [25] = species on record: Rattus norvegicus; test: Dose required to reduce systolic blood pressure by 30 mmHg; assay type: functional; conditions: Artery; procedure, shortened: as §3
Rattus norvegicus [26] = test: Effect on vasopressor response caused by angiotensin I (AI) in anesthetized normotensive rat, administered intravenously at dose 0.27 mg/kg; assay type: functional; conditions: route intravenous; procedure, shortened: as §2
Canis familiaris [27] = test: Effect on pressor response of angiotensin I in conscious dog at 60-65 min, dose 1 mg/kg administered orally; assay type: functional, Canis lupus familiaris; conditions: route oral
Procedure, shortened: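 Conscious fasted mongrel dogs of both sexes, 6.8–15.3 kg, with femoral cannulas. Drug given orally in 0.25% methylcellulose with 3% glycerin (2 mL/kg), n = 4 per dose. AI 0.3, AII 0.1 and NE 1 μg/kg iv challenges. The second pre-dose set served as control; response measured at 60–65 min post-dose.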

Rattus norvegicus [28] = test: Percent change was determined in bradykinin depressor response in anesthetized normotensive rat, administered intravenously at dose 0.0033 mg/kg; assay type: functional; conditions: route intravenous; procedure, shortened: as §1
Rattus norvegicus [29] = test: Effect on systolic blood pressure was determined in renal hypertensive rat, administered orally at a dose 10 mg/kg; assay type: functional, Artery; conditions: route oral; procedure, shortened: as §5

**Q.** How did the Response (Rattus norvegicus [1]) turn out when `CCOC(=O)[C@H](CCc1ccccc1)N[C@@H](C)C(=O)N1C(=O)CC[C@H]1C(=O)O` was run?
**A.** Its Response is -58 mmHg.

**Q.** What about the ED50 (Rattus norvegicus [2]) of the same compound?
**A.** Its ED50 is 0.13 mg/kg.

**Q.** What about the Heart rate (Rattus norvegicus [3]) of the same compound?
**A.** The Heart rate was 369 beats min-1.

**Q.** What about the Activity (Rattus norvegicus [4]) of the same compound?
**A.** Its Activity is 143 mmHg.

**Q.** And the ED50 (Rattus norvegicus [5])?
**A.** Its ED50 is 0.012 mg/kg.

**Q.** What about the Activity (Rattus norvegicus [6]) of the same compound?
**A.** Its Activity is 132 mmHg.

**Q.** And the Blood pressure (Rattus norvegicus [7])?
**A.** The Blood pressure was 189 mmHg.

**Q.** What about the Heart rate (Rattus norvegicus [8]) of the same compound?
**A.** Its Heart rate is 481 beats min-1.

**Q.** What about the Blood pressure (Canis familiaris [9]) of the same compound?
**A.** The Blood pressure was 60 mmHg.

**Q.** What about the Activity (Rattus norvegicus [10]) of the same compound?
**A.** The Activity was 186 mmHg.

**Q.** And the Change (Rattus norvegicus [11])?
**A.** Its Change is 69%.

**Q.** What about the Blood pressure (Canis familiaris [12]) of the same compound?
**A.** The Blood pressure was 73 mmHg.

**Q.** What about the Decrease (Rattus norvegicus [13]) of the same compound?
**A.** The Decrease was 19%.

**Q.** What about the Activity (Rattus norvegicus [14]) of the same compound?
**A.** The Activity was 153 mmHg.

**Q.** And the Blood pressure (Canis familiaris [15])?
**A.** Its Blood pressure is 46 mmHg.

**Q.** And the Activity (Rattus norvegicus [16])?
**A.** The Activity was 204 mmHg.

**Q.** And the ED30 (Rattus norvegicus [17])?
**A.** The ED30 was 5.9 mg/kg.

**Q.** What about the Response (Rattus norvegicus [18]) of the same compound?
**A.** Its Response is 33 mmHg.

**Q.** And the Activity (Rattus norvegicus [19])?
**A.** Its Activity is 220 mmHg.

**Q.** And the Decrease (Rattus norvegicus [20])?
**A.** Its Decrease is 63%.

**Q.** And the Heart rate (Rattus norvegicus [21])?
**A.** Its Heart rate is 381 beats min-1.

**Q.** And the Response (Rattus norvegicus [22])?
**A.** The Response was -61 mmHg.

**Q.** And the Blood pressure (Canis familiaris [23])?
**A.** Its Blood pressure is 64 mmHg.

**Q.** What about the Heart rate (Rattus norvegicus [24]) of the same compound?
**A.** The Heart rate was 374 beats min-1.

**Q.** What about the ED30 (Rattus norvegicus [25]) of the same compound?
**A.** The ED30 was 3.5 mg/kg.

**Q.** What about the Response (Rattus norvegicus [26]) of the same compound?
**A.** Its Response is 18 mmHg.

**Q.** And the Blood pressure (Canis familiaris [27])?
**A.** Its Blood pressure is 23 mmHg.

**Q.** What about the Change (Rattus norvegicus [28]) of the same compound?
**A.** The Change was 22%.

**Q.** What about the Activity (Rattus norvegicus [29]) of the same compound?
**A.** The Activity was 204 mmHg.
